Measurements: ChEMBL document CHEMBL1145074, “Binding of tetrahydrocarboline derivatives at human 5-HT5A receptors” (J Med Chem, 2003)

Experiments:
[1] = target: 5-hydroxytryptamine receptor 2A (Rattus norvegicus, UniProt P14842); assay: Binding affinity towards rat 5-hydroxytryptamine 2A receptor expressed in NIH3T3 cells using [3H]ketanserin as radioligand; format: cell-based
Summary of the method: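 Membranes from confluent NIH-3T3 cells stably expressing rat 5-HT2A, washed by centrifugation in 50 mM Tris-HCl. ~10 μg protein incubated with 0.5 nM [3H]ketanserin and 11 test concentrations (10⁻¹⁰ to 10⁻⁵ M) in triplicate. Incubation was 30 min at 37 °C in Tris/EDTA/MgCl2/ascorbate pH 7.4. Nonspecific binding defined with 10 μM ketanserin. Bound ligand was filtered and counted. Ki from Cheng–Prusoff, ≥3 determinations.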

[2] = target: T1, 5-hydroxytryptamine receptor 2C (Rattus norvegicus, UniProt P08909); assay: Binding affinity towards rat 5-hydroxytryptamine 2C receptor expressed in A-9 cells using [3H]mesulergine as radioligand; format: cell-based
T1 sequence (P08909 whole entry): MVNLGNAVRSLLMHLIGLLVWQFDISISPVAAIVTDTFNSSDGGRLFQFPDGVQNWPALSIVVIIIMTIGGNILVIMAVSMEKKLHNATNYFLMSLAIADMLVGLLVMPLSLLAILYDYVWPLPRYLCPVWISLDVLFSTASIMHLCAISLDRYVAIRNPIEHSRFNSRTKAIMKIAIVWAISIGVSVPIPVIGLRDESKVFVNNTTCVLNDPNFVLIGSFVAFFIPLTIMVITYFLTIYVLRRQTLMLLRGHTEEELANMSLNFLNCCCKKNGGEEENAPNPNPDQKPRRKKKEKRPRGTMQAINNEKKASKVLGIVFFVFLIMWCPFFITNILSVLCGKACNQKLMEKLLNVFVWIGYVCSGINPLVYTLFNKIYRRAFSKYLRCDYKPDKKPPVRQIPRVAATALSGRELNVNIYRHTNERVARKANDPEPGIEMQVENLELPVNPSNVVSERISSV
Summary of the method: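 Rat 5-HT2C stably expressed in A-9 cells, grown to confluence; washed membranes (~10 μg protein) used. Competition against 2.0 nM [3H]mesulergine with 11 concentrations from 10⁻¹⁰ to 10⁻⁵ M, triplicate. Incubation 30 min, 37 °C, pH 7.4 Tris buffer with EDTA, MgCl2 and ascorbate. 1 μM mesulergine defined nonspecific binding. Filtration, scintillation counting. Ki via Cheng–Prusoff; at least three replicates.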

[3] = target: 5-hydroxytryptamine receptor 5A (Mus musculus, UniProt P30966); assay: Binding affinity towards mouse 5-hydroxytryptamine 5A receptor using LSD as radioligand
[4] = target: T2, 5-hydroxytryptamine receptor 5A (Homo sapiens, UniProt P47898); assay: Binding affinity towards human 5-hydroxytryptamine 5A receptor using LSD as radioligand
[5] = target: T2, 5-hydroxytryptamine receptor 5A; assay: Binding affinity towards 5-hydroxytryptamine 5A receptor using lysergic acid diethylamide (LSD) as radioligand
Summary of the method: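 Radioligand competition binding at cloned 5-HT5A receptors (clone supplied by R. Hen). Nonspecific binding defined with 1 μM LSD.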

Chain of 5-hydroxytryptamine receptor 2A (P14842 whole entry): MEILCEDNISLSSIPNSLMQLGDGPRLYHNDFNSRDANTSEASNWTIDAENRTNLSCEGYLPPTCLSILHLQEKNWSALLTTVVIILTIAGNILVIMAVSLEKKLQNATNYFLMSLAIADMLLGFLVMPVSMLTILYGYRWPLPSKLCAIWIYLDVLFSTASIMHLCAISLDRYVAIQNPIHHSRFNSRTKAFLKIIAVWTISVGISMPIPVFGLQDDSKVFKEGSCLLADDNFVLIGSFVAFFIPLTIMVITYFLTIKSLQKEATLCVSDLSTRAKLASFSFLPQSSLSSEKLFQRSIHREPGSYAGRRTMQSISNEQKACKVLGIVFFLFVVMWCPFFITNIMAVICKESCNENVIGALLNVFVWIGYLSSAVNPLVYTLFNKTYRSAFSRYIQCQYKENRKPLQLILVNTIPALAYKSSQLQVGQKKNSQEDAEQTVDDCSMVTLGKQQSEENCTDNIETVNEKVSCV
Chain of 5-hydroxytryptamine receptor 5A (Mus musculus, UniProt P30966) (P30966 whole entry): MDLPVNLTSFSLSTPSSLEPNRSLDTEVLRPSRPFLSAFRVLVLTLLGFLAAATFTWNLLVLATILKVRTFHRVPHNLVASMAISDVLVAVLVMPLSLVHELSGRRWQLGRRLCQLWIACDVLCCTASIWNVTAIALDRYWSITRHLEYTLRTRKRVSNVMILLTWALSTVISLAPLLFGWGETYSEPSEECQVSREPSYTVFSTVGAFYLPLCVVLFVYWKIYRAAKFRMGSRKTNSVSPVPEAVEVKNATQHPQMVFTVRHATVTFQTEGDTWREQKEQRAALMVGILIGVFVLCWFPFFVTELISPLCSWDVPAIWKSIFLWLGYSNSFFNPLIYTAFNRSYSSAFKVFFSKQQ
T2 sequence (P47898 whole entry): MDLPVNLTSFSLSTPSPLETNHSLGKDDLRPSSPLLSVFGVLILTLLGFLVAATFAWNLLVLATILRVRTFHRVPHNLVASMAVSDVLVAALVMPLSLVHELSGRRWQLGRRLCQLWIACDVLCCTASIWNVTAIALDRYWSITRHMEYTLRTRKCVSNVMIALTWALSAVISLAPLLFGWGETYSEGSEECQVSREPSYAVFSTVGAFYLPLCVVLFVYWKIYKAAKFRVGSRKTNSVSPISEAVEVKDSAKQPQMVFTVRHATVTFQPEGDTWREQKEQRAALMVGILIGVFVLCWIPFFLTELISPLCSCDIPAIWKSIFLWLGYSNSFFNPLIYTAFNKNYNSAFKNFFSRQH

Row | SMILES | Ki [1] | Ki [2] | Ki [3] | Ki [4] | Ki [5]
1 | Cn1c2c(c3ccccc31)CN(CCCCCCc1ccccc1)CC2 | 185 nM | 530 nM | 435 nM |  | 
2 | Cn1c2c(c3ccccc31)CN(CCCCCc1ccccc1)CC2 | 130 nM | 1000 nM | 120 nM | 174 nM | 
3 | Cn1c2c(c3ccccc31)CN(CCCO)CC2 |  |  | 1100 nM | 1120 nM | 
4 | Cn1c2c(c3ccccc31)CN(CCC/C(=N/O)c1ccc(F)cc1)CC2 | 38 nM | 190 nM |  | 340 nM | 
5 | Cn1c2c(c3ccccc31)CN(CCCOc1cccc3ccccc13)CC2 | 625 nM | 400 nM | 650 nM |  | 
6 | c1ccc(OCCCN2CCc3[nH]c4ccccc4c3C2)cc1 | 20 nM | 160 nM | 600 nM |  | 
7 | Cn1c2c(c3ccccc31)CN(CCCc1ccccc1)CC2 |  |  | 250 nM |  | 
8 | CN(CCCOc1ccc(F)cc1)Cc1cn(C)c2ccccc12 |  |  |  |  | 1080 nM
9 | Fc1ccc(OCCCN2CCc3ccccc3C2)cc1 |  |  |  |  | 400 nM
10 | Fc1ccc(OCCCN2CCc3[nH]c4ccccc4c3C2)cc1 |  |  | 75 nM |  | 
11 | Cn1c2c(c3cccc(Cl)c31)CN(CCCOc1ccc(F)cc1)CC2 | 210 nM | 225 nM | 590 nM | 225 nM | 
12 | Cn1c2c(c3ccccc31)CCN(CCCOc1ccccc1)C2 | 150 nM | 400 nM | 360 nM | 620 nM | 
13 | Cn1c2c(c3ccccc31)CN(CCCOc1ccc(Cl)c(Cl)c1)CC2 | 195 nM |  |  | 200 nM | 
14 | Cn1c2c(c3ccccc31)CN(CCCOc1ccc(Cl)cc1)CC2 | 115 nM |  |  | 200 nM | 
15 | Cn1c2c(c3ccccc31)CN(CCOc1ccc(F)cc1)CC2 | 175 nM | 235 nM |  | 930 nM | 
16 | CCn1c2c(c3ccccc31)CN(CCCOc1ccccc1)CC2 | 50 nM | 215 nM | 75 nM | 100 nM | 
17 | COc1cccc2c3c(n(C)c12)CCN(CCCOc1ccc(F)cc1)C3 | 120 nM | 225 nM | 1220 nM | 1390 nM | 
18 | COc1ccc2c(c1)c1c(n2C)CCN(CCCOc2ccc(F)cc2)C1 | 38 nM | 150 nM | 98 nM | 165 nM | 
19 | Cn1c2c(c3ccccc31)CN(CCCOc1ccccc1)CC2 | 70 nM | 285 nM | 25 nM | 100 nM | 
20 | CC1=NCCc2c1n(C)c1ccccc21 |  |  |  |  | > 10000 nM
21 | COc1ccc(CCCCN2CCc3c(c4ccccc4n3C)C2)cc1 | 415 nM | 990 nM | 90 nM |  | 
22 | Fc1ccc(OCCCN2CCCCC2)cc1 |  |  |  |  | > 10000 nM
23 | O=C(CCCN1CCc2c([nH]c3ccccc23)C1)c1ccccc1 | 16 nM | 115 nM | 550 nM |  | 
24 | COc1ccc2c3c([nH]c2c1)C(C)NCC3 (stereo unspecified) |  |  |  |  | > 10000 nM
25 | Cn1c2c(c3ccccc31)CN(CCCC(=O)c1ccc(F)cc1)CC2 | 60 nM | 60 nM | 115 nM |  | 
26 | Cn1c2c(c3ccccc31)CN(CCCCc1ccccc1)CC2 |  |  | 130 nM |  | 
27 | Cn1c2c(c3ccccc31)CN(CCCC(=O)c1ccccc1)CC2 | 22 nM |  | 135 nM | 168 nM | 
28 | Cn1c2c(c3ccccc31)CN(CC#CCCc1ccccc1)CC2 |  |  | 1710 nM | 1780 nM | 

Row | SMILES | Ki [1] | Ki [2] | Ki [3] | Ki [4] | Ki [5]
29 | Cn1c2c(c3ccccc31)CN(CCCOc1ccc([N+](=O)[O-])cc1)CC2 | 280 nM | 300 nM |  | 250 nM | 
30 | c1ccc(Cn2c3c(c4ccccc42)CN(CCCOc2ccccc2)CC3)cc1 | 65 nM | 90 nM | 875 nM |  | 
31 | Cn1c2c(c3ccccc31)CN(C/C=C\CCc1ccccc1)CC2 | 120 nM | 285 nM | 330 nM | 208 nM | 
32 | COc1ccc2[nH]c3c(C)nccc3c2c1 |  |  |  |  | > 10000 nM
33 | Cn1c2c(c3ccccc31)CN(CCCOCc1ccccc1)CC2 | 225 nM | 650 nM | 295 nM |  | 
34 | O=C(CCCN1CCc2[nH]c3ccccc3c2C1)c1ccc(F)cc1 |  |  | 512 nM |  | 
35 | Cn1c2c(c3cc(Cl)ccc31)CN(CCCOc1ccc(F)cc1)CC2 | 130 nM | 300 nM | 180 nM | 270 nM | 
36 | COc1ccc2[nH]c3c(c2c1)CCN=C3C |  |  |  |  | > 10000 nM
37 | Cn1c2c(c3ccccc31)CN(CCCC(O)c1ccc(F)cc1)CC2 (stereo unspecified) | 160 nM | 390 nM | 225 nM | 285 nM | 
38 | Cn1c2c(c3ccccc31)CN(CCCOc1ccc3ccccc3c1)CC2 | 480 nM | 300 nM | 655 nM |  | 
39 | COc1ccc(OCCCN2CCc3c(c4ccccc4n3C)C2)cc1 | 100 nM |  |  | 350 nM | 
40 | Cn1ccc2c1CCN(CCCOc1ccc(F)cc1)C2 |  |  |  |  | 1920 nM
41 | Cn1c2c(c3ccccc31)CN(CCCCc1ccc(F)cc1)CC2 | 65 nM |  | 95 nM |  | 
42 | Cn1c2c(c3ccccc31)CC(CCCOc1ccc(N)cc1)CC2 (stereo unspecified) |  |  |  |  | > 10000 nM
43 | c1ccc(OCCCN2CCc3c([nH]c4ccccc34)C2)cc1 | 50 nM | 310 nM | 335 nM |  | 
44 | Cn1c2c(c3ccccc31)CN(CCCOc1ccc(N)cc1)CC2 | 285 nM | 300 nM |  | 190 nM | 
45 | Cn1c2c(c3ccccc31)CN(C/C=C/CCc1ccccc1)CC2 | 60 nM | 245 nM | 350 nM | 185 nM | 
46 | COc1ccc2c3c([nH]c2c1)CNCC3 |  |  |  |  | > 10000 nM
47 | CN(C)CCCOc1ccc(F)cc1 |  |  |  |  | > 10000 nM
48 | Cn1c2c(c3ccccc31)CNCC2 | 3100 nM |  |  |  | 
49 | Cn1c2c(c3ccccc31)CN(CCCOc1ccc(F)cc1)CC2 | 30 nM | 75 nM | 13 nM |  | 
50 | COc1ccc2c3c([nH]c2c1)C=NCC3 [CGS-19281A] |  |  |  |  | > 10000 nM
51 | COc1ccc2c3c([nH]c2c1)C(C)=NCC3 [HARMALINE] |  |  |  |  | > 10000 nM
52 | CC1=NCCc2c1[nH]c1cc(O)ccc21 [HARMALOL] |  |  |  |  | > 10000 nM
53 | COc1ccc2c(c1)[nH]c1c(C)nccc12 [HARMINE] |  |  |  |  | > 10000 nM
54 | CC1NCCc2c1[nH]c1ccccc21 (stereo unspecified) [TETRAHYDROHARMAN] |  |  |  |  | > 10000 nM
55 | c1ccc2c3c([nH]c2c1)CNCC3 [TRYPTOLINE] |  |  |  |  | 3200 nM
